Source: ChEMBL document CHEMBL4316593 (Eur J Med Chem, 2019)

Columns and labels:
U-87 MG [1] = assay: Induction of DNA damage in human U87 cells assessed as change in SFN gene expression at cytotoxic IC50 measured after 48 hrs […] relative to control; assay type: functional, U-87MG ATCC
Procedure, shortened: (§1)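 U87 cells grown in MEM with 10% FBS at 37°C, 5% CO2. Cells exposed to IC50 of test compound for 48 hrs, alongside untreated and cisplatin controls, each condition in triplicate. RNA isolated and profiled; differential expression called with DESeq2 (q-value < 0.05, fold change > 1.5), fold change versus untreated.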

[2] = Inhibition of RTK/PI3K/AKT/mTOR signaling in human U87 cells assessed as up regulation of lemur tyrosine kinase 3 gene expression at cytotoxic IC50 measured after 48 hrs relative to control; assay type: cell-based; settings: U-87MG ATCC
[3] = Inhibition of RTK/PI3K/AKT/mTOR signaling in human U87 cells assessed as up regulation of GGA2 gene expression at cytotoxic IC50 measured after 48 hrs relative to control; assay type: cell-based; settings: U-87MG ATCC
Procedure, shortened: (§2)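 Cells were exposed for 48hrs at 37°C in humidified 5% CO₂ to the compound at its previously determined IC₅₀, with Cisplatin at its IC₅₀ and an untreated negative control alongside. Each condition was run in triplicate. RNA was isolated from all samples by the same protocol. Genes were called differentially expressed by DESeq2 at q-value < 0.05 and fold change > 1.5.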

U-87 MG [4] = assay: Cell cycle arrest in human U87 cells assessed as change in GADD45A gene expression at cytotoxic IC50 measured after 48 hrs […] relative to control; assay type: functional, U-87MG ATCC
Procedure, shortened: (§3)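 U87 expression profiling. Cells incubated 48hrs at 37°C, 5% CO₂ with the IC₅₀ concentration, alongside a cisplatin and an untreated control, in triplicate. RNA was isolated by one common protocol and profiled. DEGs were called with DESeq2 (q < 0.05, fold change > 1.5) and expressed as fold change versus untreated.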

[5] = Inhibition of RTK/PI3K/AKT/mTOR signaling in human U87 cells assessed as up regulation of CPLX1 gene expression at cytotoxic IC50 measured after 48 hrs relative to control; assay type: cell-based; settings: U-87MG ATCC; procedure, shortened: as §2
[6] = Inhibition of RTK/PI3K/AKT/mTOR signaling in human U87 cells assessed as down regulation of MAFF gene expression at cytotoxic IC50 measured after 48 hrs relative to control; assay type: cell-based; settings: U-87MG ATCC; procedure, shortened: as §2
U-87 MG [7] = assay: Induction of DNA damage in human U87 cells assessed as change in MDM2 gene expression at cytotoxic IC50 measured after 48 hrs […] relative to control; assay type: functional, U-87MG ATCC; procedure, shortened: as §3
[8] = Inhibition of RTK/PI3K/AKT/mTOR signaling in human U87 cells assessed as down regulation of SIDT2 gene expression at cytotoxic IC50 measured after 48 hrs relative to control; assay type: cell-based; settings: U-87MG ATCC; procedure, shortened: as §2
U-87 MG [9] = assay: Induction of DNA damage in human U87 cells assessed as change in FANCI gene expression at cytotoxic IC50 measured after 48 hrs […] relative to control; assay type: functional, U-87MG ATCC; procedure, shortened: as §3
U-87 MG [10] = assay: Induction of DNA damage in human U87 cells assessed as change in TRIAP1 gene expression at cytotoxic IC50 measured after 48 hrs […] relative to control; assay type: functional, U-87MG ATCC; procedure, shortened: as §1
LN-229 [11] = assay: Induction of apoptosis in human LN229 cells assessed as apoptotic cells at cytotoxic IC50 measured after 48 hrs by Annexin V-FITC/propidium iodide staining based flow cytometry (reference value: 29.3%); assay type: functional
[12] = Inhibition of RTK/PI3K/AKT/mTOR signaling in human U87 cells assessed as down regulation of SAFB2 gene expression at cytotoxic IC50 measured after 48 hrs relative to control; assay type: cell-based; settings: U-87MG ATCC; procedure, shortened: as §2
U-87 MG [13] = assay: Cell cycle arrest in human U87 cells assessed as change in CDK2 gene expression at cytotoxic IC50 measured after 48 hrs […] relative to control; assay type: functional, U-87MG ATCC; procedure, shortened: as §3
[14] = Inhibition of RTK/PI3K/AKT/mTOR signaling in human U87 cells assessed as up regulation of retinoic acid receptor alpha gene expression at cytotoxic IC50 measured after 48 hrs relative to control; assay type: cell-based; settings: U-87MG ATCC
U-87 MG [15] = assay: Induction of DNA damage in human U87 cells assessed as change in BAX gene expression at cytotoxic IC50 measured after 48 hrs […] relative to control; assay type: functional, U-87MG ATCC; procedure, shortened: as §3
[16] = Inhibition of RTK/PI3K/AKT/mTOR signaling in human U87 cells assessed as down regulation of CMTM3 gene expression at cytotoxic IC50 measured after 48 hrs relative to control; assay type: cell-based; settings: U-87MG ATCC; procedure, shortened: as §1
LN-229 [17] = assay: Induction of apoptosis in human LN229 cells assessed as decrease in caspase-3/7 activation at cytotoxic IC50 measured after 5 hrs by caspase-glo 3/7 luminescence assay relative to control; assay type: functional; design: scale not given: the % may be the effect or the level left
Procedure, shortened: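 Cells grown overnight in 96-well format, then given IC50 for 5 hrs at 37°C, 5% CO2, with negative, positive and blank (medium+DMSO+dye) wells. Equilibrated 30 min at room temperature, Caspase-Glo 3/7 reagent added 1:1 in the dark, luminescence read at 1 hr. Fold change = (test−blank)/(control−blank). Triplicate measurements, at least two independent experiments.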

[18] = Inhibition of RTK/PI3K/AKT/mTOR signaling in human U87 cells assessed as up regulation of KCMF1 gene expression at cytotoxic IC50 measured after 48 hrs relative to control; assay type: cell-based; settings: U-87MG ATCC; procedure, shortened: as §2
U-87 MG [19] = assay: Induction of DNA damage in human U87 cells assessed as change in PIDD1 gene expression at cytotoxic IC50 measured after 48 hrs […] relative to control; assay type: functional, U-87MG ATCC; procedure, shortened: as §3
[20] = Inhibition of RTK/PI3K/AKT/mTOR signaling in human U87 cells assessed as down regulation of COG1 gene expression at cytotoxic IC50 measured after 48 hrs relative to control; assay type: cell-based; settings: U-87MG ATCC; procedure, shortened: as §1
U-87 MG [21] = assay: Induction of DNA damage in human U87 cells assessed as change in DTL gene expression at cytotoxic IC50 measured after 48 hrs […] relative to control; assay type: functional, U-87MG ATCC; procedure, shortened: as §3
U-87 MG [22] = assay: Cell cycle arrest in human U87 cells assessed as change in GADD45B gene expression at cytotoxic IC50 measured after 48 hrs […] relative to control; assay type: functional, U-87MG ATCC; procedure, shortened: as §3
U-87 MG [23] = assay: Induction of apoptosis in human U87 cells assessed as change in BCL2L1 gene expression at cytotoxic IC50 measured after 48 hrs […] relative to control; assay type: functional, U-87MG ATCC; procedure, shortened: as §1
[24] = Inhibition of RTK/PI3K/AKT/mTOR signaling in human U87 cells assessed as down regulation of NAAA gene expression at cytotoxic IC50 measured after 48 hrs relative to control; assay type: cell-based; settings: U-87MG ATCC; procedure, shortened: as §2
[25] = Inhibition of RTK/PI3K/AKT/mTOR signaling in human U87 cells assessed as down regulation of PHIP gene expression at cytotoxic IC50 measured after 48 hrs relative to control; assay type: cell-based; settings: U-87MG ATCC; procedure, shortened: as §2
[26] = Inhibition of RTK/PI3K/AKT/mTOR signaling in human U87 cells assessed as down regulation of EIF1B gene expression at cytotoxic IC50 measured after 48 hrs relative to control; assay type: cell-based; settings: U-87MG ATCC; procedure, shortened: as §1
[27] = Inhibition of RTK/PI3K/AKT/mTOR signaling in human U87 cells assessed as up regulation of isoleucyl-tRNA synthetase gene expression at cytotoxic IC50 measured after 48 hrs relative to control; assay type: cell-based; settings: U-87MG ATCC
U-87 MG [28] = assay: Cell cycle arrest in human U87 cells assessed as change in PKMYT1 gene expression at cytotoxic IC50 measured after 48 hrs […] relative to control; assay type: functional, U-87MG ATCC; procedure, shortened: as §3

## CC(=O)C(=NNc1ccccc1C#N)C(C)=O
U-87 MG [1]
  fold change (FC): 1.949
[2]
  log2FC: 0.868
[3]
  log2FC: 0.505
U-87 MG [4]
  fold change (FC): -0.9679
[5]
  log2FC: 1.75
[6]
  log2FC: -1.1
U-87 MG [7]
  fold change (FC): 1.471
[8]
  log2FC: -0.671
U-87 MG [9]
  fold change (FC): 1.708
U-87 MG [10]
  fold change (FC): 2.018
LN-229 [11]
  Activity: 57.3%
[12]
  log2FC: -0.69
U-87 MG [13]
  fold change (FC): 1.392
[14]
  log2FC: 1.04
U-87 MG [15]
  fold change (FC): 2.512
[16]
  log2FC: -0.716
LN-229 [17]
  Activity: 36.1%
[18]
  log2FC: 0.499
U-87 MG [19]
  fold change (FC): 2.467
[20]
  log2FC: -0.632
U-87 MG [21]
  fold change (FC): 1.519
U-87 MG [22]
  fold change (FC): -2.899
U-87 MG [23]
  log2FC: 0.9994
[24]
  log2FC: -1.57
[25]
  log2FC: -0.753
[26]
  log2FC: -0.906
[27]
  log2FC: 1.04
U-87 MG [28]
  fold change (FC): 1.852
